Compounds with a hit are over-represented: about 1.2% of the library has one in this group of screens.
DNA FID counter = displaces DNA intercalator in HCV helicase counter-screen | AID 1845 | 290,000 compounds, 0.17% hits | DNA fluorescent intercalator displacement, fluorescence | inhibition, % at 7.9 µM; in the data active = inhibition above about 37%;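 note: higher means more ethidium bromide displaced from hairpin DNA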
Wee1 stabilizer = human Wee1 degradation inhibition, primary screen; P30291; HeLa Luc-Wee1K328M stability, luciferase luminescence; 100% = proteasome inhibitor MG132 effect; reporter increase, % at 5 µM; 220,000 compounds, 1.2% hits; AID 1321;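 active = activation above the mean of all tested compounds plus 3 SD, set per screening run, cut at about 8.8% in these data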;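 note: cells exposed to compound for 20 h before luminescence read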
Rad51 HR inh = blocks human Rad51 in homologous recombination | Q06609 | hRad51 DNA strand exchange, fluorescence dequenching | inhibition, % at 10 µM | 200,000 compounds, 0.085% hits | AID 1385;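 active = inhibition above 40% at the single screening dose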
Target sequence (Q06609 whole entry, looked up): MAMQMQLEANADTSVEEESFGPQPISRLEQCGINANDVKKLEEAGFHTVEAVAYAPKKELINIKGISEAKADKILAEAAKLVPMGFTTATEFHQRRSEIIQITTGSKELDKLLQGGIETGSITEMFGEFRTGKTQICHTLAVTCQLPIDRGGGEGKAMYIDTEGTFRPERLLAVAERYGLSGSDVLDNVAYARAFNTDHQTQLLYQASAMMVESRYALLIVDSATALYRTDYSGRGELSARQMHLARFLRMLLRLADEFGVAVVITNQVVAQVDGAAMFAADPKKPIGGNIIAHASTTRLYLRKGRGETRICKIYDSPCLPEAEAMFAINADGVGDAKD
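Material: human Rad51–ssDNA filaments; Probe or stimulus: labelled 47-mer dsDNA for strand exchange; Doses: single 10 µM dose; Incubation: 37 °C 15-min filament assembly, 30-min compound preincubation, 15-min exchange; Technique: FRET fluorescence dequenching, excitation 485 nm, emission 520 nm; Measure: Fluorescence-based percent inhibition, control- and blank-normalised; Benchmarks: plate control and blank wells.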
RBBP9 inh = human RBBP9 hydrolase inhibition; recombinant RBBP9, FP-Rh probe fluorescence polarization; inhibition, % at 7.94 µM; 220,000 compounds, 0.2% hits; O75884;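 active = inhibition above the campaign mean of all tested compounds plus 3 SD, cut at about 14% in these data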
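Controls: DMSO-treated enzyme wells and wells lacking RBBP9 | Material: RBBP9 protein | Technique: Fluorescence polarization | Replication: Single well per compound, no replicates | Buffer or medium: Tris-NaCl-Pluronic buffer, pH 8.0 | Timing: 30 min compound preincubation, 45 min probe labeling, 25 °C | Read-out basis: Percent inhibition from mP, scaled between DMSO and no-protein wells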
Hits are given with their value; - = inactive; . = no result given.

SMILES	DNA FID counter	Wee1 stabilizer	Rad51 HR inh	RBBP9 inh
O=C(Nc1nc(COc2ccccc2)cs1)C1CCC1	-	9.3	-	-
Cc1ccc(S(=O)(=O)N(C)C)cc1NC(=O)CN1C(=O)NC2(CCCCCCC2)C1=O	-	.	.	.
O=C(CCCc1ccccc1)Nc1ccnn1C1CCN(Cc2ccccc2)CC1	-	.	.	.
Cc1cc(=O)oc2cc(NC(=O)C(CCCN=C(N)N)NC(=O)OCc3ccccc3)ccc12 (configuration not stated)	41	.	.	.
COc1ccccc1/C=C(\NC(=O)c1ccc(OC)c(OC)c1)C(=O)Nc1cc([N+](=O)[O-])ccc1C	-	10	-	-
Brc1cc2c(cc1/C=N/Nc1nc(N3CCCCC3)nc(N3CCCCC3)n1)OCO2	-	14	-	-
CCn1c(CSCc2ccccc2)n[nH]c1=S	-	9.1	-	-
CCOc1ccc(/C=C2\C(=O)c3ccccc3OC2c2ccccc2)cc1 (configuration not stated)	-	-	-	-
C=CCc1cc(Cl)ccc1OCCNCCN1CCOCC1	39	-	-	-
COc1ccc(C(=O)Nc2nc3ccccc3[nH]2)cc1OC	-	-	-	-
O=C(CSc1nnnn1C1CCCCC1)NCc1cccs1	-	11	-	-
CNC(=O)Nc1ccc(C2SCCS2)cc1	-	-	-	-
O=C(NCCN1CCOCC1)/C(=C\c1ccc(F)cc1)NC(=O)c1ccccc1	-	.	.	.
CCC(=O)O[C@]1(C(=O)CCl)[C@@H](C)C[C@H]2[C@@H]3CCC4=CC(=O)C=C[C@]4(C)[C@@]3(F)[C@@H](O)C[C@@]21C	-	9.3	-	-
O=C(NCCCCCCNC(=O)c1ccncc1)c1ccncc1	-	.	.	.
COc1cc(C2NCCc3c2[nH]c2ccccc32)ccc1OC(C)C (configuration not stated)	37	-	-	-
CCOc1ccccc1CN1CCCC(C(=O)Nc2cccc(-n3cccn3)c2)C1 (configuration not stated)	39	.	.	.
COc1ccc(NC(=O)c2cc(C)no2)cc1Cl	-	.	.	.
CC(=O)c1cc2c(cc1NC(=O)CSc1nc3ccccc3[nH]1)OCO2	-	9.8	-	-
CC1(C)CC(N=c2cc(-c3ccccc3)oc3ccc(Cl)cc23)CC(C)(C)N1	-	-	53	-
COc1cc2c3c(c1OC)C1(C=CC(=NO)C=C1)CC3N(C(C)=O)CC2 (configuration not stated)	-	10	-	-
O=S(=O)(Nc1ccc(N2CCOCC2)cc1)c1ccccc1	-	-	-	-
CCOc1cc(/C=C2\SC(=Nc3ccc(F)cc3)N(c3ccc(F)cc3)C2=O)ccc1OCC(=O)O	44	-	-	-
O=C(CCNC(=O)c1ccco1)Nc1ccc(F)c(Cl)c1	-	.	.	.
CN1C(=O)CC(Sc2ccccc2C(=O)O)C1=O (configuration not stated)	-	10	.	-
SMILES	DNA FID counter	Wee1 stabilizer	Rad51 HR inh	RBBP9 inh
O=C(Nc1ccc2c(c1)CCC2)c1c(F)cccc1Cl	-	8.9	-	-
O=C(Oc1oc(-c2ccco2)nc1C=Nc1ccccc1)c1ccoc1	-	9.0	-	-
CN(CCC#N)C(=S)NC(=O)c1ccc(S(=O)(=O)N2CCOCC2)cc1	-	-	-	-
Cc1cc(Cn2ccnc2)c(C)c([N+](=O)[O-])c1Cn1ccnc1	-	.	.	.
C=C1c2cccc(O)c2C(O)=C2C(=O)[C@]3(O)C(O)=C(C(N)=O)C(=O)[C@@H](N(C)C)[C@@H]3[C@@H](O)[C@H]12	-	-	-	37
COc1nc(N/N=C/c2cc3c(cc2Br)OCO3)nc(N2CCOCC2)n1	-	-	-	-
COCCNC(=O)c1cccc(OC2CCN(Cc3ccc(Cl)c(F)c3)CC2)c1	-	.	.	.
CC(C)CN(CC(C)C)C(=S)Nc1ccc(Cl)cc1	-	-	-	-
O=C(Nc1ccc(C2SCCS2)cc1)c1ccccc1	-	10	-	-
Cc1ccc(/C=C(\C#N)C(=O)Nc2cccc(C)n2)cc1	-	.	.	.
O=C(NCCc1ccc(Cl)cc1)Nc1cccc(Cl)c1	-	8.9	-	-
CC(=O)NC(CC(=O)Nc1nc(C)cs1)c1ccccc1 (configuration not stated)	-	-	-	-
COc1ccc(S(=O)(=O)N2CCN(Cc3ccccc3)CC2)c(C)c1	-	.	.	.
Cc1nc(-c2ccccc2OC(F)(F)F)[nH]c(=O)c1Cl	-	9.2	-	-
Nc1c(C(=O)N/N=C/c2ccc(Cl)cc2)cnn1-c1ccccc1	-	-	-	-
NC(N)=NCCC[C@H](NC(=O)OCc1ccccc1)C(=O)O	-	-	-	-
O=C(NCC1(O)CCCCC1)C1CCC(=O)N(Cc2cccc(C(F)(F)F)c2)C1 (configuration not stated)	-	.	.	.
O=S(=O)(c1ccccc1)N1CCN(c2ccccc2)CC1	-	.	.	.
